Measured values published in ChEMBL document CHEMBL4190408 (J Med Chem, 2018).
≈ marks a conversion by molar mass, not a printed value. Each block holds one molecule with its values, some of them ahead of it. Calls of active or inactive are those of the source. The calls are words filed in the database; no cut-off is given here.

Columns and labels:
[1] = Thermodynamic solubility of the compound in pH 7.4 solution after 90 mins by UVLC-MS analysis; format: physicochemical; details: for Therm_solubility: buffer, pH 7.4, 1.5 h
Cytochrome P450 3A4 [2] = biological target: T1, Cytochrome P450 3A4 (Homo sapiens, UniProt P08684); details: liver microsomes
[3] = biological target: T2, Voltage-gated inwardly rectifying potassium channel KCNH2 (Homo sapiens, UniProt Q12809)
physchem [4] = assay: physchem
physchem [5] = details: phosphate buffer, pH 7.4
[6] = biological target: Phosphatidylinositol 4-kinase type 2-beta (Homo sapiens) (UniProt Q8TCG2); assay: Inhibition of recombinant human full length GST-tagged PI4K2beta expressed in insect cells at 10 uM
in vitro [7] = details: mouse
in vitro [8] = details: human
[9] = biological target: Phosphatidylinositol 4-kinase alpha (Homo sapiens) (UniProt P42356); assay: Inhibition of PI4K3alpha (unknown origin) at 10 uM
[10] = biological target: Phosphatidylinositol 4-kinase type 2-alpha (Homo sapiens) (UniProt Q9BTU6); assay: Inhibition of recombinant human full length GST-tagged PI4K2alpha expressed in insect cells at 10 uM
[11] = biological target: T2, Voltage-gated inwardly rectifying potassium channel KCNH2; remark: listed apart in the source
[12] = buffer, pH 7.4, 1.5 h
Cytochrome P450 3A4 [13] = biological target: T1, Cytochrome P450 3A4
[14] = Half life in Balb/c mouse at 1 mg/kg, iv; format: ADME, organism-based; details: Balb/c, in vivo
Method in brief: (§1)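 Intravenous PK in male Balb/C mice, n=3, at 1 mpk. Vehicle was 30% DMA or 15% NMP, depending on the compound.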

[15] = Apparent clearance in Balb/c mouse at 10 mg/kg, po after 1 hr; format: ADME, organism-based; details: in vivo
[16] = Oral bioavailability in Balb/c mouse at 10 mg/kg after 1 hr; format: ADME, organism-based; details: Balb/c, in vivo
Method in brief: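 Male Balb/C mice, n=3. Oral dose of 10 mpk as a homogeneous suspension of crystalline solid in 0.1% Tween 80, 0.1% silicone antifoam, 1% methylcellulose (400 cps) in water. I.v. dose of 1 mpk in 30% DMA or 15% NMP, depending on the compound. Bioavailability was extrapolated from the i.v./p.o. experiments.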

[17] = Clearance in Balb/c mouse at 1 mg/kg, iv; format: ADME, organism-based; details: Balb/c, in vivo; method in brief: as §1
[18] = Fraction unbound in mouse blood; format: ADME, tissue-based
Mus musculus [19] = assay: Unbound Cmax in Balb/c mouse at 10 mg/kg, po after 1 hr; format: ADME, organism-based; details: in vivo
Mus musculus [20] = assay: Unbound AUC (infinity) in Balb/c mouse at 10 mg/kg, po after 1 hr; format: ADME, organism-based; details: in vivo
[21] = Volume of distribution at steady state in Balb/c mouse at 1 mg/kg, iv; format: ADME, organism-based; details: Balb/c, in vivo, read-out: Vdss; method in brief: as §1
Mus musculus [22] = assay: Unbound AUC in Balb/c mouse at 1 mg/kg, iv; format: ADME, organism-based; details: in vivo; method in brief: as §1
[23] = buffer, 1.5 h, pH 7.4
[24] = biological target: Phosphatidylinositol 4-kinase beta (Homo sapiens, UniProt Q9UBF8); assay: Inhibition of recombinant human full length GST-tagged PI4K3beta expressed in baculovirus expression system using PI lipid kinase substrate after 60 mins by ADP-Glo assay
Phosphatidylinositol 4-kinase beta, sequence (Q9UBF8 whole entry): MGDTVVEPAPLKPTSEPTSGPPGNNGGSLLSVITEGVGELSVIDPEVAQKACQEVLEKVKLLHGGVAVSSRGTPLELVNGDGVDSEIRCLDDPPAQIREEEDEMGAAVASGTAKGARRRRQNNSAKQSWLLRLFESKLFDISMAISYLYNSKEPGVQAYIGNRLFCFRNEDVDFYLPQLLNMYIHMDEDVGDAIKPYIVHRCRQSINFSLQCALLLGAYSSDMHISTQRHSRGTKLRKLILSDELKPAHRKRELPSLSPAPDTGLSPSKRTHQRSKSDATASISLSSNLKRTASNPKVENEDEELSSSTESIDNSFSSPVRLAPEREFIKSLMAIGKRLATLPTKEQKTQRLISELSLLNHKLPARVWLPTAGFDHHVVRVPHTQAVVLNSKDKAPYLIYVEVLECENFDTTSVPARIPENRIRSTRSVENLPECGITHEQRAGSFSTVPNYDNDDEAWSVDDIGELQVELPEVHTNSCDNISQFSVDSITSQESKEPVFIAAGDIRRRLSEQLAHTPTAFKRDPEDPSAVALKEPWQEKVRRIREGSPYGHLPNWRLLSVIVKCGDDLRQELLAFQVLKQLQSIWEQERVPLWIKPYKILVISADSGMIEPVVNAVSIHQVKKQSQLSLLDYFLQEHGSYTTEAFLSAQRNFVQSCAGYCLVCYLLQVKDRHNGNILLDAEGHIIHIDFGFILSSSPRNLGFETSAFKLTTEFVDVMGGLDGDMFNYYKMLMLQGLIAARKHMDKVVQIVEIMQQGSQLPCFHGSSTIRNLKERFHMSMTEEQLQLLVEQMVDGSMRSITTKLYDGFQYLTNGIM

T1 sequence (P08684 whole entry): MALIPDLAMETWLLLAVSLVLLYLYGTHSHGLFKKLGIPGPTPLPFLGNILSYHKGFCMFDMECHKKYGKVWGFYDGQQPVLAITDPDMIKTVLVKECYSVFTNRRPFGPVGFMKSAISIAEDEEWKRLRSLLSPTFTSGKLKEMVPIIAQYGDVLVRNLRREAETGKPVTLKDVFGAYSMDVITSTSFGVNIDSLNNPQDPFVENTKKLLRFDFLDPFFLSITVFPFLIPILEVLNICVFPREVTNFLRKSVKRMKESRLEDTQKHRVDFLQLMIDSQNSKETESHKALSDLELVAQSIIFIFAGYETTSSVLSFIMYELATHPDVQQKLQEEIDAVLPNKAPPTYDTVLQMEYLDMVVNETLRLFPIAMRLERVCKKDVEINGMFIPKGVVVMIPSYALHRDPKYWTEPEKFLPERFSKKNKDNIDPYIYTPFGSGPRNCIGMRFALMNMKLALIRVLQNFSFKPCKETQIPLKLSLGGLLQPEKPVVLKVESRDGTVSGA
T2 sequence (Q12809 whole entry): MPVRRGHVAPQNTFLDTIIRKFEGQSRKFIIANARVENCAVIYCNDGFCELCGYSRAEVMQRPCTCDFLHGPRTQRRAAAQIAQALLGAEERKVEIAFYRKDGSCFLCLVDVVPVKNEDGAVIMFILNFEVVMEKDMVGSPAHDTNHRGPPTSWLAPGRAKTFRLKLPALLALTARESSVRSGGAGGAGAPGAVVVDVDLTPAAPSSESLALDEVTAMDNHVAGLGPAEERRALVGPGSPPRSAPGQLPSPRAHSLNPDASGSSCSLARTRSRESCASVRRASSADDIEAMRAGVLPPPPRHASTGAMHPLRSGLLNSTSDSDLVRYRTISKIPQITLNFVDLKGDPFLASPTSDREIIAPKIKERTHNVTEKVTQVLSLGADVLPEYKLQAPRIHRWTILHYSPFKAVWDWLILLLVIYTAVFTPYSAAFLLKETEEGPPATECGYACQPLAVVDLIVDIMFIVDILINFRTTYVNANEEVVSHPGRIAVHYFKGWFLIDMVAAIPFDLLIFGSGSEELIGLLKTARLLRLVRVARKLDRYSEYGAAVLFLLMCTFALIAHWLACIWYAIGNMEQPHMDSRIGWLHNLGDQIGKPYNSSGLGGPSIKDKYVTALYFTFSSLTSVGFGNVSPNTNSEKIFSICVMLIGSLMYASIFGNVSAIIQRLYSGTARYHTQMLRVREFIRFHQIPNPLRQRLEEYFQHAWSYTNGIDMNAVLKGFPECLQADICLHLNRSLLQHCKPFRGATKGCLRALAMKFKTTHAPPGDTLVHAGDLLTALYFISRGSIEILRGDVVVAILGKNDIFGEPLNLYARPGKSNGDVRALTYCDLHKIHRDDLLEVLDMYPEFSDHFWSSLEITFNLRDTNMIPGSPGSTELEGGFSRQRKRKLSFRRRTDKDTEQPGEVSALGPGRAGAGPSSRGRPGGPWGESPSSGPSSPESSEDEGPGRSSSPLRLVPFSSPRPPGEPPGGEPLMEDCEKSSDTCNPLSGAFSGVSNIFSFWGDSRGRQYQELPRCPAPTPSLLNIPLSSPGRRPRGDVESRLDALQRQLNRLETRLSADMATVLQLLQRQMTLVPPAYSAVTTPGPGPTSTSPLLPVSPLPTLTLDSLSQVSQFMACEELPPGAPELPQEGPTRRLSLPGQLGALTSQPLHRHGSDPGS
Phosphatidylinositol 4-kinase type 2-alpha (Homo sapiens), sequence (Q9BTU6 whole entry): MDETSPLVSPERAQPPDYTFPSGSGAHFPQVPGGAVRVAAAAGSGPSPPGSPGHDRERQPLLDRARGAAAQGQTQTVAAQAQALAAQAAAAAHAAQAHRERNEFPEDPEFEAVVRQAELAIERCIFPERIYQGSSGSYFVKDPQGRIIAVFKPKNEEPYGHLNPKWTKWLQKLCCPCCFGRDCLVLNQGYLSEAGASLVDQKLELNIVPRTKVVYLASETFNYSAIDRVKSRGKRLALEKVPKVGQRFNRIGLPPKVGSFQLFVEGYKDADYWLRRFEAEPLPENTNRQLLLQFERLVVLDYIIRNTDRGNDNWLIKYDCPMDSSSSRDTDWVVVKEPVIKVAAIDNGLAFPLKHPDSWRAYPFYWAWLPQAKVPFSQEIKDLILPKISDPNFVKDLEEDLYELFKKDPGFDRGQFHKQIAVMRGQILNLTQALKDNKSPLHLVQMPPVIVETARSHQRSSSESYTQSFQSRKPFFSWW
Phosphatidylinositol 4-kinase type 2-beta (Homo sapiens), sequence (Q8TCG2 whole entry): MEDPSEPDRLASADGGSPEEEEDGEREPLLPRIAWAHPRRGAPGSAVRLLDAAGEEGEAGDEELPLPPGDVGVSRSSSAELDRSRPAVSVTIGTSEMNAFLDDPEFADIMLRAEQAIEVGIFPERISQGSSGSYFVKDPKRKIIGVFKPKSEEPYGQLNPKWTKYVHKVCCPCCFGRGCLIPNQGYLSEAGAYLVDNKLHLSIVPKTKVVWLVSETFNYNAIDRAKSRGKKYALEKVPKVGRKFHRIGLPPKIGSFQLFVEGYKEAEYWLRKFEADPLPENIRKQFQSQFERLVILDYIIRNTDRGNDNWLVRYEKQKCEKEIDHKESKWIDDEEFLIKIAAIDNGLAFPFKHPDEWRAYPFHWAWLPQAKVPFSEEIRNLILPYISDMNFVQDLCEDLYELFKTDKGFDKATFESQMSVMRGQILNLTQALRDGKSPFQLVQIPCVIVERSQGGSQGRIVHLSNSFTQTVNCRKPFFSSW

SMILES: Nc1nc(N2CCN(C(=O)c3nc4ccccc4[nH]3)CC2)c2ncsc2n1
- logD at 1.5 h (physchem [5]): 2.54
- solubility kinetic at 1.5 h (physchem [4]; buffer, pH 7.4): 38 µM (≈ 14.5 µg/mL)

SMILES: Nc1nc(N2CCN(C(=O)c3cn4ccccc4n3)CC2)c2ncsc2n1
- logD at 1.5 h (physchem [5]): 1.58
- solubility kinetic at 1.5 h (physchem [4]; buffer, pH 7.4): > 350 µM

SMILES: Nc1nc(N2CCN(C(=O)Nc3ccccc3)CC2)c2ncsc2n1
- logD at 1.5 h (physchem [5]): 2.21
- solubility kinetic at 1.5 h (physchem [4]; buffer, pH 7.4): 178 µM (≈ 63.3 µg/mL)

SMILES: Cc1ccc(NC(=O)N2CCN(c3nc(N)nc4sc(-c5cccnc5)nc34)CC2)cc1
- logD at 1.5 h (physchem [5]): 3.42
- inhibition [6]: inactive
- microsomal CLint at 0.75 h, 3 µM (in vitro [7]; microsomes): 72 µL/min/mg
- microsomal CLint at 0.75 h, 3 µM (in vitro [8]; microsomes): 32 µL/min/mg
- inhibition [9]: inactive
- inhibition [10]: inactive
- IC50 [11]: 2 µM
- solubility kinetic at 1.5 h (physchem [4]; pH 7.4 solution): 9 µM (≈ 4.02 µg/mL)

SMILES: Nc1nc(N2CCN(C(=O)Nc3cccnc3)CC2)c2ncsc2n1
- logD at 1.5 h (physchem [5]): 1.46
- solubility kinetic at 1.5 h (physchem [4]; buffer, pH 7.4): > 350 µM

SMILES: COc1ccc(NC(=O)N2CCN(c3nc(N)nc4sc(-c5ccccc5)nc34)CC2)cc1
- logD [12]: Nd(Insoluble)
- microsomal CLint at 0.75 h, 3 µM (in vitro [7]; liver microsomes): 20 µL/min/mg
- microsomal CLint at 0.75 h, 3 µM (in vitro [8]; liver microsomes): 13 µL/min/mg
- IC50 (Cytochrome P450 3A4 [13]): > 20 µM
- IC50 [11]: 1.7 µM
- solubility kinetic at 1.5 h (physchem [4]; buffer, pH 7.4): 6 µM (≈ 2.77 µg/mL)

SMILES: COc1ccc(NC(=O)N2CCN(c3nc(N)nc4c3ncn4C)[C@@H](C)C2)c(C)c1
- half-life [14]: 48 min
- CL/F [15]: 46 mL/min/kg
- solubility thermodynamic at 1.5 h ([1]; pH 7.4 solution, pH 7.4, read-out: Therm_solubility): 150 µM (≈ 61.6 µg/mL)
- logD at 1.5 h (physchem [5]): 1.35
- bioavailability [16]: 39%
- clearance [17]: 19 mL/min/kg
- fraction unbound [18]: 0.2
- fCmax (Mus musculus [19]): 1087 nM
- microsomal CLint at 0.75 h, 3 µM (in vitro [7]; liver microsomes): 10 µL/min/mg
- microsomal CLint at 0.75 h, 3 µM (in vitro [8]; liver microsomes): 9 µL/min/mg
- fAUC (Mus musculus [20]): 1.746 µM·h
- Vd [21]: 0.8 L/kg
- fAUC (Mus musculus [22]): 0.447 µM·h
- solubility kinetic at 1.5 h (physchem [4]; buffer, pH 7.4): > 350 µM

SMILES: Nc1nc(N2CCN(C(=O)COc3ccc(Cl)cc3)CC2)c2nc(-c3cccnc3)sc2n1
- IC50 (Cytochrome P450 3A4 [2]): Nd(Insoluble)
- Kinetic_solubility [23]: Nd(Insoluble)
- logD [12]: Nd(Insoluble)
- microsomal CLint at 0.75 h, 3 µM (in vitro [7]; liver microsomes): 133 µL/min/mg
- microsomal CLint at 0.75 h, 3 µM (in vitro [8]; liver microsomes): 34 µL/min/mg
- IC50 [3]: Nd(Insoluble)

SMILES: COc1cc(C)c(NC(=O)N2CCN(c3nc(N)nc4scnc34)CC2)cn1
- logD at 1.5 h (physchem [5]): 1.66
- solubility kinetic at 1.5 h (physchem [4]; buffer, pH 7.4): > 350 µM

SMILES: COc1ccc(NC(=O)N2CCN(c3nc(N)nc4sc(-c5cccnc5)nc34)CC2)cc1
- microsomal CLint at 0.75 h, 3 µM (in vitro [7]; liver microsomes): 87 µL/min/mg
- microsomal CLint at 0.75 h, 3 µM (in vitro [8]; liver microsomes): 35 µL/min/mg

Now from value to molecule, other results behind:

- Therm_solubility [1]: Nd(Insoluble)
- IC50 (Cytochrome P450 3A4 [2]): Nd(Insoluble)
- solubility kinetic at 1.5 h (physchem [4]; buffer, pH 7.4): > 350 µM
SMILES: COc1ccc(NC(=O)N2C3CCC2CN(c2nc(N)nc4scnc24)C3)cc1
- IC50 [3]: Nd(Insoluble)

- Therm_solubility [1]: Nd(Insoluble)
- IC50 (Cytochrome P450 3A4 [2]): Nd(Insoluble)
- solubility kinetic at 1.5 h (physchem [4]; buffer, pH 7.4): > 350 µM
SMILES: COc1ccc(NC(=O)N2CCN(c3nc(N)nc4scnc34)CC2C)cc1 (configuration not stated)
- IC50 [3]: Nd(Insoluble)

- logD at 1.5 h (physchem [5]): 3.39
- solubility kinetic at 1.5 h (physchem [4]; buffer, pH 7.4): 12 µM (≈ 5.27 µg/mL)
SMILES: Nc1nc(N2CCN(C(=O)Nc3ccc(OC(F)(F)F)cc3)CC2)c2ncsc2n1

- logD at 1.5 h (physchem [5]): 1.79
- solubility kinetic at 1.5 h (physchem [4]; buffer, pH 7.4): 293 µM (≈ 113 µg/mL)
SMILES: COc1ccc(NC(=O)N2CCN(c3nc(N)nc4scnc34)CC2)cn1

- Therm_solubility [1]: Nd(Insoluble)
- IC50 (Cytochrome P450 3A4 [2]): Nd(Insoluble)
- solubility kinetic at 1.5 h (physchem [4]; buffer, pH 7.4): > 350 µM
SMILES: COc1ccc(NC(=O)N2CCN(c3nc(N)nc4scnc34)C(C)C2)cc1 (configuration not stated)
- IC50 [3]: Nd(Insoluble)

- IC50 [24]: > 6 µM
SMILES: COc1ccc(NC(=O)C2CCN(c3nc(N)nc4scnc34)CC2)cc1

- Therm_solubility [1]: Nd(Insoluble)
- IC50 (Cytochrome P450 3A4 [2]): Nd(Insoluble)
- solubility kinetic at 1.5 h (physchem [4]; buffer, pH 7.4): > 350 µM
SMILES: COc1ccc(NC(=O)N2CCN(c3nc(N)nc4scnc34)C(C)C2C)cc1 (configuration not stated)
- IC50 [3]: Nd(Insoluble)
